This is an account of results in ChEMBL document CHEMBL3352149, “Promiscuity and selectivity in covalent enzyme inhibition: a systematic study of electrophilic fragments” (J Med Chem, 2014).

Each structure is given as a SMILES string.

The subject of test [1] is Escherichia coli. Kind of test: Inhibition of wild-type Escherichia coli MurE compound preincubated for 10 mins before substrate addition at 25 uM measured after 15 mins by LC-MS method. Summed up:
(§1)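 E. coli wild-type enzyme (4 nM) was preincubated with 25 μM compound for 10 min at 37 °C. Enzymatically generated nucleotide-sugar substrate (~200 μM) plus ATP (~200 μM), or NADPH 200 μM for MurB, was added for 10 min. Reactions were started with amino-acid cosubstrate (MurC–F) or EP-UNAG (MurB), run 15 min at 37 °C, and quenched with formic acid. Product was measured by negative-ESI LC-MS EIC peak area. MgCl2: MurC 10, MurD/E 2, MurF 5 mM; MurB had 5 mM KCl. All in 50 mM NH4HCO3, 0.07% BSA, 1% DMSO; triplicate.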

The subject of test [2] is Escherichia coli. Kind of test: Inhibition of wild-type Escherichia coli MurC compound preincubated for 10 mins before substrate addition at 25 uM measured after 15 mins by LC-MS method. Summed up:
as §1

Test [3] in a line: GSH reactivity of the compound assessed as adducts formation by RP-HPLC analysis. Summed up: (§2)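 Fresh aqueous glutathione (10 mM solution) was added to 50 mM Tris-maleate buffer, pH 7.5. The reaction was started with compound from 10 mM DMSO stock (final 250 μM). Mixtures were followed by reversed-phase HPLC on an ODS column with a gradient to 100% B; rate constants are given in l·mol⁻¹·s⁻¹.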

The target of a further test is Prothrombin (Bos taurus) (UniProt P00735). Kind of test: Inhibition of Bovine thrombin using Boc-Val-Pro-Arg-AMC as substrate compound preincubated at 25 uM for 15 mins by fluorescence assay. The procedure, abridged: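 Bovine thrombin (final 10 nM) was preincubated 15 min with 25 μM compound in 50 mM Tris-HCl pH 7.5, 150 mM NaCl, 0.05% Tween 20. The reaction was started with Boc-Val-Pro-Arg-AMC (50 μM final). Fluorescence (ex 355/em 460 nm) was monitored continuously for 10 min; activity taken as slope (RFU/s). Triplicate.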

For test [4], the target named is Methionine aminopeptidase 1 (Homo sapiens) (UniProt P53582). Kind of test: Inhibition of human MetAP at 25 uM after 20 mins by HPLC analysis. Summed up:
(§3)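 Endpoint assay. Enzyme (50 nM) was preincubated with 25 μM compound for 20 min at 37 °C in 50 mM Tris pH 7.5, 100 mM NaCl, 100 μM CoCl2, 0.075% BSA. MGMM substrate (400 μM) was then added for 15 min (human MetAP-1) or 20 min (E. coli MetAP). Reactions were stopped with TFA. GMM product was quantified by RP-HPLC, UV 214 nm. Triplicate.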

The target of test [5] is Genome polyprotein (dengue virus type 2) (UniProt P12823). Kind of test: Inhibition of Dengue virus serotype 2 NS2B-NS3 protease at 50 uM.
The target in test [6] is Genome polyprotein (West Nile virus) (UniProt P06935). Kind of test: Inhibition of West Nile virus NS2B-NS3 protease at 50 uM.
Test [7] concerns Escherichia coli. Kind of test: Inhibition of wild-type Escherichia coli MurA compound preincubated for 10 mins before substrate addition at 25 uM measured after 15 mins by LC-MS method.
The test system of test [8] is Escherichia coli. Kind of test: Inhibition of wild-type Escherichia coli MurD compound preincubated for 10 mins before substrate addition at 25 uM measured after 15 mins by LC-MS method. The procedure, abridged: as §1
Test [9] relates to Escherichia coli. Kind of test: Inhibition of wild-type Escherichia coli MurF compound preincubated for 10 mins before substrate addition at 25 uM measured after 15 mins by LC-MS method. The procedure, abridged: as §1
Test [10] deals with Escherichia coli. Kind of test: Inhibition of wild-type Escherichia coli MurB compound preincubated for 10 mins before substrate addition at 25 uM measured after 15 mins by LC-MS method. The procedure, abridged: as §1
Test [11] relates to Escherichia coli. Kind of test: Inhibition of Escherichia coli MetAP at 25 uM after 20 mins by HPLC analysis. The procedure, abridged:
as §3

A further test relates to HeLa. Kind of test: Cytotoxicity against human HeLa cells assessed as reduction in cell viability after 24 hrs by CellTiter-Blue assay. Format: cell-based. Summed up: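 HeLa cells seeded in triplicate at 5×10^3 cells/well and grown 24 h at 37 °C/5% CO2. Compounds at varying concentrations were added as a 2x stock in phenol-red-free DMEM with FBS, penicillin/streptomycin, sodium pyruvate and L-glutamine, then left 24 h. Medium was replaced with CellTiter-Blue medium for 3 h. A570/A610 was read after background subtraction, as % of untreated controls; EC50 derived.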

Test [12] in a line: GSH reactivity of the compound assessed as adducts formation meaured over 3 hrs by RP-HPLC analysis. The procedure, abridged:
as §2

Chain of Genome polyprotein (West Nile virus) (P06935 whole entry): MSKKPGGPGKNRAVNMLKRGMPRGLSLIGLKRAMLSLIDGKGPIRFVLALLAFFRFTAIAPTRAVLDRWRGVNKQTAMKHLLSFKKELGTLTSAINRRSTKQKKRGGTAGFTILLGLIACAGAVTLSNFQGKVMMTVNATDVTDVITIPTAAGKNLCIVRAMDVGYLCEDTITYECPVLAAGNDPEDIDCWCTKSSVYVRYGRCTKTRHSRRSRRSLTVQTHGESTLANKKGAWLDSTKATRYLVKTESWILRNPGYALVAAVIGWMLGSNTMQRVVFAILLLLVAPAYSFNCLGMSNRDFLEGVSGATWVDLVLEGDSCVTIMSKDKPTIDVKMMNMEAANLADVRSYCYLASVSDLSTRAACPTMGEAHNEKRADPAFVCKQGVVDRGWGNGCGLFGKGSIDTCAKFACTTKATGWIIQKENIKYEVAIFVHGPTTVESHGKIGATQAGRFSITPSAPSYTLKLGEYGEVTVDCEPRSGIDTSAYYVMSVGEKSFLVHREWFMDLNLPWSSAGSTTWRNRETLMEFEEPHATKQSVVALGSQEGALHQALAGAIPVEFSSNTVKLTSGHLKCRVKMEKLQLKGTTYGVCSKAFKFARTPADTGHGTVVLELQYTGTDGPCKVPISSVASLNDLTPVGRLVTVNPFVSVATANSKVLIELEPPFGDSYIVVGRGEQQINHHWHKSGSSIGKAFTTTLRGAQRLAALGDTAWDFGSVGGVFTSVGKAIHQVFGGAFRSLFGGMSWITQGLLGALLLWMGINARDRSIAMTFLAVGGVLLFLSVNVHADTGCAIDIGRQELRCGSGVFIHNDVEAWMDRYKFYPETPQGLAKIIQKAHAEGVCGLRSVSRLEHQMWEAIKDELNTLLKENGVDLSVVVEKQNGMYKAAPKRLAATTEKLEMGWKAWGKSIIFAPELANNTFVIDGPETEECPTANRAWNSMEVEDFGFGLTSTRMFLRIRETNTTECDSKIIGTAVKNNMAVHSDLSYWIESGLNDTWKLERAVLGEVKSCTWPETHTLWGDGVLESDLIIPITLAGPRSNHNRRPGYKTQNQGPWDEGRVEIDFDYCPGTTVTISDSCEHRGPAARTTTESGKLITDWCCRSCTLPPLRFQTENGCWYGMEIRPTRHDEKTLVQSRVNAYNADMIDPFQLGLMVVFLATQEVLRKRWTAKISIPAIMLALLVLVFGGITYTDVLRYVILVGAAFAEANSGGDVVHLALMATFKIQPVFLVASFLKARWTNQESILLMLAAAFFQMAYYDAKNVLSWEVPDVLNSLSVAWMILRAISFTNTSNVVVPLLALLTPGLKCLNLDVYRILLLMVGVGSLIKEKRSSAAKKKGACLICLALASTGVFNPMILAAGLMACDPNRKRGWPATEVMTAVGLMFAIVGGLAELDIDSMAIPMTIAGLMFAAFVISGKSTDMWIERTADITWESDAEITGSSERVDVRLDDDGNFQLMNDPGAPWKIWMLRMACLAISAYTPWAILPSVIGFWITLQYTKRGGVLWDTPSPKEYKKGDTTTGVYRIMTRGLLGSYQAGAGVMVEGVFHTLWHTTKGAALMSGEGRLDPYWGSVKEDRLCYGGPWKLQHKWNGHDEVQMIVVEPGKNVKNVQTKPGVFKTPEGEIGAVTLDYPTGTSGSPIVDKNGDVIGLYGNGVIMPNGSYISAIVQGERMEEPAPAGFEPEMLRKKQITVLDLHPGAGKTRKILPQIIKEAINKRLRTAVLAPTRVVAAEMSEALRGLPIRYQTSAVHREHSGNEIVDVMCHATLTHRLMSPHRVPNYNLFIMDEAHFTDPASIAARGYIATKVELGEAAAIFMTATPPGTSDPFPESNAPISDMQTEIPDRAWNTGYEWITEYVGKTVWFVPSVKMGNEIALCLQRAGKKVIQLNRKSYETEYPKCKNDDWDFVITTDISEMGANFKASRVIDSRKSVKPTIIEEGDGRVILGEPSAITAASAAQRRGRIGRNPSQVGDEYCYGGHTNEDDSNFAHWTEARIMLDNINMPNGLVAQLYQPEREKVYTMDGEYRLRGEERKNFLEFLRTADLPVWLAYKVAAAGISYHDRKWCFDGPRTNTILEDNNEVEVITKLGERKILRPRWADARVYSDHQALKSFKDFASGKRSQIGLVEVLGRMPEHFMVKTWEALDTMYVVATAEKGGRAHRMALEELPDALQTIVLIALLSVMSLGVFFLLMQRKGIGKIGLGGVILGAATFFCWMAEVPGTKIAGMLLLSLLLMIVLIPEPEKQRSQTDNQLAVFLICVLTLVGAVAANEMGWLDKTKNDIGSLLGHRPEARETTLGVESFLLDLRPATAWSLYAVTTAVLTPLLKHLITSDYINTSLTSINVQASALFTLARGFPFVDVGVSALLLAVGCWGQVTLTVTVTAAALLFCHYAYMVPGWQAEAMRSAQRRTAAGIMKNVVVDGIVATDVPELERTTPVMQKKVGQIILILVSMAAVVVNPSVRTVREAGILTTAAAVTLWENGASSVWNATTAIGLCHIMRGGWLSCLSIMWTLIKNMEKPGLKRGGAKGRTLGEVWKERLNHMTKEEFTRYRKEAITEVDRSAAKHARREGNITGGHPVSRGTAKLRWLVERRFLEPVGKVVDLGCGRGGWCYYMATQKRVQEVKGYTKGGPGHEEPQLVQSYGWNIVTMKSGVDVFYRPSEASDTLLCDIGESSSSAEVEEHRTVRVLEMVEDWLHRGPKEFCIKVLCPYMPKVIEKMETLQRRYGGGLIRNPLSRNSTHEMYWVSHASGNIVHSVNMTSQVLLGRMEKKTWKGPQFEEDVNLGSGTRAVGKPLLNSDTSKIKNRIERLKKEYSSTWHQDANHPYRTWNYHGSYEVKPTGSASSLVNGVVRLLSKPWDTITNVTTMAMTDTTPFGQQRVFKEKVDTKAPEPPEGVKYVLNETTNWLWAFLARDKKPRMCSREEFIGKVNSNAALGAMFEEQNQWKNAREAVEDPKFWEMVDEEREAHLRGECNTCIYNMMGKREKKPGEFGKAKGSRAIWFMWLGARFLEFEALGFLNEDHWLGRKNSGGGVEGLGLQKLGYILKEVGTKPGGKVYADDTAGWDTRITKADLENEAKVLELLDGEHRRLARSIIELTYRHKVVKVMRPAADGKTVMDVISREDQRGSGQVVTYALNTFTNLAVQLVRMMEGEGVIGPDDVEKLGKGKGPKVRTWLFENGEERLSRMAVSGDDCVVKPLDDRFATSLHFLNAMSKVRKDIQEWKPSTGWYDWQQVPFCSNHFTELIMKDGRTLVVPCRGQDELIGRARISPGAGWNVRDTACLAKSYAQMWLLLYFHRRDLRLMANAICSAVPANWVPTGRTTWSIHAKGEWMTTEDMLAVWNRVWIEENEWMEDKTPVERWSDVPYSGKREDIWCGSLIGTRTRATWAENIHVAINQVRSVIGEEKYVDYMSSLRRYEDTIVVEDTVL

For `CCCCNC(=O)CCl`, the inhibition (in general, how much of the control response was suppressed) in the test on Escherichia coli [1] is 15%; with Escherichia coli [2] it was less than 15%; against Prothrombin (Bos taurus), less than 15%; in [4] it was less than 15%; in test [5] it was less than 15%; in test [6], less than 15%. The inhibition in the test on Escherichia coli [7], in the test on Escherichia coli [8], with Escherichia coli [9], in the test with Escherichia coli [10] and with Escherichia coli [11] was less than 15% in each case. Besides, the Activity in test [3] was less than 0.1 L/mol/s. In addition, the EC50 (as a rule, the concentration that produces a half-maximal response) in the test on HeLa was greater than 100 µM.
`CCCCNC(=O)CC#N`: the inhibition (with Escherichia coli [1]; in the test on Escherichia coli [2]; on Prothrombin (Bos taurus); in test [4]; in [5]; in test [6]) was less than 15% throughout. The inhibition in the test with Escherichia coli [7], in the test on Escherichia coli [8], in the test with Escherichia coli [9], in the test with Escherichia coli [10] and with Escherichia coli [11] was less than 15% throughout. Further, the Activity in test [3] was less than 0.1 L/mol/s. For the same molecule, in the test on HeLa, the concentration giving a half-maximal response (EC50) is greater than 100 µM.
As to `C=CC(=O)NC1CCCC1`, the inhibition in the test with Escherichia coli [1] was less than 15%; in the test with Escherichia coli [2], less than 15%; at Prothrombin (Bos taurus) it was less than 15%; in test [4] it was 17%; in [5], less than 15%; in test [6], less than 15%. The inhibition in the test with Escherichia coli [7], in the test on Escherichia coli [8], in the test with Escherichia coli [9], in the test with Escherichia coli [10] and with Escherichia coli [11] was less than 15% each time. Also, the figures for the Activity in test [3] and in test [12] were less than 0.1 L/mol/s and less than 5%, respectively.
On to `N#CCNC(=O)c1ccccc1`, for which the inhibition is less than 15% in the test with Escherichia coli [1]; less than 15% with Escherichia coli [2]; less than 15% on Prothrombin (Bos taurus); less than 15% in [4]; less than 15% in [5]; 23% in [6]. Moreover, the inhibition with Escherichia coli [7] is less than 15%; in the test with Escherichia coli [8], less than 15%; with Escherichia coli [9], less than 15%; in the test on Escherichia coli [10], 17%; with Escherichia coli [11], less than 15%. The Activity in [3] was less than 0.1 L/mol/s. The EC50 with HeLa was greater than 100 µM.
`C=CCNc1ccccc1`: the inhibition is less than 15% in the test on Escherichia coli [1]; less than 15% in the test on Escherichia coli [2]; less than 15% against Prothrombin (Bos taurus); 22% in test [4]; less than 15% in [5]; less than 15% in test [6]. In addition, the inhibition is 16% in the test with Escherichia coli [7]; less than 15% in the test on Escherichia coli [8]; less than 15% in the test with Escherichia coli [9]; less than 15% in the test on Escherichia coli [10]; less than 15% with Escherichia coli [11]. In addition, in test [3], the Activity was less than 0.1 L/mol/s. For the same molecule, the EC50 in the test on HeLa is greater than 100 µM.
For the molecule `C=CCNCCCC`, the inhibition (in the test on Escherichia coli [1]; in the test with Escherichia coli [2]; on Prothrombin (Bos taurus); in test [4]; in test [5]; in test [6]) was less than 15% in each case. Besides, the inhibition was less than 15% in the test with Escherichia coli [7]; less than 15% in the test on Escherichia coli [8]; less than 15% with Escherichia coli [9]; 19% in the test with Escherichia coli [10]; less than 15% with Escherichia coli [11]. Besides, in [3], the Activity was less than 0.1 L/mol/s. Moreover, the EC50 in the test on HeLa was greater than 100 µM.
`N#CCC(=O)NCc1ccccc1`: the inhibition in the test with Escherichia coli [1] was less than 15%; with Escherichia coli [2] it was less than 15%; at Prothrombin (Bos taurus) it was less than 15%; in [4], less than 15%; in test [5], less than 15%; in test [6] it was 18%. For the same molecule, the inhibition in the test on Escherichia coli [7], with Escherichia coli [8], in the test on Escherichia coli [9], in the test on Escherichia coli [10] and in the test with Escherichia coli [11] was less than 15% each time. Moreover, in test [3], the Activity is less than 0.1 L/mol/s.
Regarding `CCCCC(NC(=O)CC#N)C(=O)OC` (stereo not given), the inhibition in the test with Escherichia coli [1] was less than 15%; in the test on Escherichia coli [2], less than 15%; at Prothrombin (Bos taurus), less than 15%; in test [4], less than 15%; in [5] it was less than 15%; in [6] it was 18%. Moreover, the inhibition in the test on Escherichia coli [7], in the test with Escherichia coli [8], in the test on Escherichia coli [9], with Escherichia coli [10] and in the test on Escherichia coli [11] was less than 15% throughout. Further, in test [3], the Activity is less than 0.1 L/mol/s.
For `C=CCNC`, the inhibition (with Escherichia coli [1]; in the test on Escherichia coli [2]; against Prothrombin (Bos taurus); in test [4]; in test [5]; in test [6]) was less than 15% throughout. Further, the inhibition in the test with Escherichia coli [7], with Escherichia coli [8], with Escherichia coli [9], with Escherichia coli [10] and with Escherichia coli [11] was less than 15% each time. For the same molecule, the Activity in [3] is less than 0.1 L/mol/s.
For the molecule `N#CCNC(=O)/C=C/c1ccccc1`, the inhibition in the test on Escherichia coli [1] was less than 15%; in the test with Escherichia coli [2], less than 15%; against Prothrombin (Bos taurus), less than 15%; in test [4], less than 15%; in [5], 17%; in [6] it was 18%. Besides, the inhibition was less than 15% in the test on Escherichia coli [7]; less than 17% with Escherichia coli [8]; less than 15% in the test on Escherichia coli [9]; less than 15% in the test on Escherichia coli [10]; less than 15% with Escherichia coli [11]. Also, the Activity in test [3] is less than 0.1 L/mol/s. In addition, in the test with HeLa, the 50% effective concentration (EC50) was greater than 100 µM.
As for `C=CCNCc1ccccc1`, the inhibition (with Escherichia coli [1]; in the test with Escherichia coli [2]; at Prothrombin (Bos taurus); in test [4]; in [5]; in test [6]) was less than 15% in each case. The inhibition with Escherichia coli [7], with Escherichia coli [8], with Escherichia coli [9], in the test on Escherichia coli [10] and in the test on Escherichia coli [11] was less than 15% in each case. Moreover, in test [3], the Activity is less than 0.1 L/mol/s.
As to `N#CCC(=O)Nc1ccc(F)cc1`, the inhibition (in the test on Escherichia coli [1]; in the test with Escherichia coli [2]; against Prothrombin (Bos taurus); in [4]; in test [5]; in test [6]) was less than 15% each time. Further, the inhibition in the test on Escherichia coli [7], in the test on Escherichia coli [8], in the test with Escherichia coli [9], in the test with Escherichia coli [10] and with Escherichia coli [11] was less than 15% each time. In [3], the Activity was less than 0.1 L/mol/s.
`Cc1ccc(NC(=O)n2ccnc2)cc1`: the inhibition (with Escherichia coli [1]; with Escherichia coli [2]; on Prothrombin (Bos taurus); in test [4]; in [5]; in test [6]) was less than 15% each time. The inhibition with Escherichia coli [7], in the test on Escherichia coli [8], in the test on Escherichia coli [9], in the test on Escherichia coli [10] and in the test with Escherichia coli [11] was less than 15% each time. In test [3], the Activity is less than 0.1 L/mol/s.
On to `C=CCNc1ccc(C)cc1`, for which the inhibition (in the test with Escherichia coli [1]; with Escherichia coli [2]; against Prothrombin (Bos taurus); in test [4]; in test [5]; in test [6]) was less than 15% throughout. For the same molecule, the inhibition with Escherichia coli [7] was less than 15%; in the test with Escherichia coli [8] it was less than 15%; with Escherichia coli [9] it was 15%; in the test with Escherichia coli [10] it was less than 15%; with Escherichia coli [11], less than 15%. For the same molecule, the Activity in [3] is less than 0.1 L/mol/s.
